Data published in article PMC3594550 (Bioorganic & medicinal chemistry, 2012).
Where no end group is shown, it is not given here.

What was measured:
Grb2 SH3C [1] = settings: read-out: Kd towards Grb2 SH3C; cited from earlier work
Grb2 SH3C domain = Grb2 SH3C domain (Homo sapiens, UniProt P62993); experiment: Surface plasmon resonance; format: binding; settings: for SPR classification (binder / non-binder) / SPR observed binding behavior (stoichiometry): 50 and 100 µM compound; for SPR classification (binder / non-binder): cut-off 5 RU at 100 µM (KD ≤ 1 mM); for SPR binding behavior above concentrations of 200 µM: compound > 200 µM; for SPR observed binding behavior (stoichiometry): maximum theoretical response 56 RU for 1:1 binding
Grb2 SH3C domain, sequence (P62993 156-215 limits assumed): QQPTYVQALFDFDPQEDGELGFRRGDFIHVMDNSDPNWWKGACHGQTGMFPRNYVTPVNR
Outline: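 Untagged human Grb2 SH3C amine-coupled (EDC/NHS; 100 µM, pH 4.0 acetate) to a CM5 chip at 1500 RU. Compound in HBS-N (10 mM Hepes pH 7.4, 150 mM NaCl) with 5.0% DMSO and 0.01% Tween 20, injected 120 s at 40 µL/min, 25 °C. Double referenced against protein-free cell and buffer blank. DMSO-only and Gab2b peptide (24 µM) controls were run.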

[2] = target: Grb2 SH3C – Gab2b peptide interaction (Homo sapiens, UniProt P62993); experiment: Biochemical competition assay; format: binding; settings: for Hill slope of inhibition curve: concentration-response; for competition assay result in words: compound 5 mM
Grb2 SH3C – Gab2b peptide interaction, sequence (P62993 156-215 limits assumed): as above
Outline: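 Then 30 min with streptavidin-sepharose beads carrying biotinylated Gab2b peptide; washed with PBS-T. Bound protein read by SDS-PAGE, Coomassie and densitometry, normalised to no-inhibitor control (100%). Sigmoidal inhibition fit by nonlinear regression.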

Grb2 SH3C [3] = target: Grb2 SH3C (Homo sapiens, UniProt P62993); experiment: Isothermal titration calorimetry; format: binding; settings: 1 mM compound titrated into 20 µM Grb2 SH3C, 25 °C
Grb2 SH3C (Homo sapiens, UniProt P62993), sequence (P62993 156-215 limits assumed): as above
Outline: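 Purified Grb2 SH3C (20 µM) in 50 mM Hepes pH 7.5, 50 mM NaCl, 0.5% DMSO, clarified and degassed, 25 °C. Compound (1 mM, same buffer) injected once at 4 µL, then 18 × 15 µL. Heat peaks integrated per mole of compound and plotted against compound:protein molar ratio.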

[4] = Solubility / precipitation observed while handling in the competition assay; format: physicochemical

Row | Compound | SPR classification (binder / non-binder) (Grb2 SH3C domain) | SPR observed binding behavior (stoichiometry) (Grb2 SH3C domain) | competition assay result in words [2] | also measured
1 | 15-mer Gab2 peptide: positive control Gab2b peptide; sequence: IQPPPVNRNLKPDRK-amide (IQPPPVNRNLKPDRK-NH2) | – | – | – | Kd (Grb2 SH3C [1]): 3.2 µM
2 | CC1(C)N=C(N)N=C(N)N1c1cccc(OCc2cccc(N)c2)c1.Cl [compound 1] | binders | – | – | –
3 | CC1(C)N=C(N)N=C(N)N1c1cccc(CCCCc2cccc(N)c2)c1.Cl [compound 3, 1-(3-(4-(3-Aminophenyl)butyl)phenyl)-6,6-dime thyl-1,6-dihydro-1,3,5-triazine-2,4-diamine•HCl] | binders | – | – | Hill slope of inhibition curve [2]: −3.1; ITC response (Grb2 SH3C [3]): no measurable response above background; SPR binding behavior above concentrations of 200 µM (Grb2 SH3C domain): superstoichiometric binding
4 | CC1(C)N=C(N)N=C(N)N1c1cccc(/C=C/C=C/c2cccc([N+](=O)[O-])c2)c1.Cl [compound 5, 6,6-Dimethyl-1-(3-((1E,3E)-4-(3-nitrophenyl)buta-1,3-dien-1-yl)phenyl)-1,6-dihydro-1,3,5-triazine-2,4-diamine•HCl] | binders | superstoichiometric | – | Hill slope of inhibition curve [2]: −5.0; fold increase in affinity relative to compound 3 ([2]; ratio of apparent IC50 values): 18 fold; ITC response (Grb2 SH3C [3]): significant reaction heats; SPR binding behavior above concentrations of 200 µM (Grb2 SH3C domain): superstoichiometric binding
5 | CC1(C)N=C(N)N=C(N)N1c1cccc(OCCOc2cccc(N)c2)c1.Cl [compound 9] | binders | superstoichiometric | no activity | –
6 | CC1(C)N=C(N)N=C(N)N1c1cc(C(F)(F)F)cc(C(F)(F)F)c1.Cl [compound 11] | no activity | – | no activity | –
7 | CC1(C)N=C(N)N=C(N)N1c1cccc(OCC#N)c1.Cl [compound 41] | binders | – | – | inhibition in concentration-response experiment ([2]; dose range up to 20 mM, data not shown): unquantifiably weak inhibition; SPR binding behavior above concentrations of 200 µM (Grb2 SH3C domain): superstoichiometric binding
8 | CC(=O)c1ccc(/N=N/c2c(N)nc(N)nc2N)cc1 [compound 46] | binders | – | – | aqueous solubility [4]: poor aqueous solubility
9 | Br.CC1(C)N=C(N)N=C(N)N1c1cccc(CO)c1 [compound 47] | no activity | – | no activity | –
10 | Cl.Cl.NC1CCC(NC2CCC(N)CC2)CC1 (centres unmarked) [compound 147] | binders | superstoichiometric | – | SPR dissociation (Grb2 SH3C domain): long dissociation time; SPR response relative to the maximum theoretical response (Grb2 SH3C domain): over 10 times; SPR response level (Grb2 SH3C domain; maximum theoretical response 56 RU): ~600 RU
11 | Cc1ccc(O)c(C2CC(=O)NC(N)=N2)c1 (centres unmarked) [compound 156] | binders | – | – | SPR sensorgram quality (Grb2 SH3C domain): poor sensorgram shape
12 | Cc1ccc(C(/C=C/c2ccccc2)=N/NC(=N)N)cc1.Cl [compound 164] | binders | superstoichiometric | nearly complete inhibition | precipitation during the assay ([4]; competition assay buffer, compound 5 mM): precipitated during the assay
